Sampled rows, rich in hits. Any-hit rate of the full collection: about 1.9%.
HCV NS3 hel inh: inhibitors of HCV NS3 helicase, primary screen, biochemical, Cy5 molecular beacon fluorescence | 290,000 compounds, 0.56% hits | inhibition, % at 10.9 µM | NS3 helicase DNA unwinding;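 active = inhibition above the mean of all tested compounds plus 3 SD, set per campaign, cut at about 35% in these data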;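 note: 0% = DMSO wells and 100% = thioflavine S control wells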
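Measured by: Cy5 fluorescence, 0 and 60 min reads / Assay system: NS3 helicase fragment of HCV / Control set: low DMSO, high thioflavine S at 110 µM / Times: 1 h reaction at 25 °C, ATP-initiated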
GPR7 antag: GPR7 receptor antagonists, primary screen, cell-based, fluorescence, single concentration; Neuropeptides B/W receptor type 1 (Homo sapiens), P48145; GPR7-expressing cells, fluorescence antagonist assay; inhibition, % at 4.4 µM; 290,000 compounds, 1.1% hits; in the data active = inhibition above about 16%, passing the limit was not always enough;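 note: cells stimulated with the agonist NPW; 0% = agonist with vehicle and 100% = vehicle without agonist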
pCIP destab: p/CIP-EGFP fusion destabilizers, primary screen, fluorescence, F442A cells; AID 1984, 2009; Q05BA5; decrease of EGFP signal, % at 10 µM; 290,000 compounds, 0.01% hits; 16 h;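 active = EGFP signal decrease of at least 30% at 10 µM or well 3 SD below plate mean, unless failing retest; inactive = the rest, including hits failing retest or dose response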
Target sequence (Q05BA5 1-1403): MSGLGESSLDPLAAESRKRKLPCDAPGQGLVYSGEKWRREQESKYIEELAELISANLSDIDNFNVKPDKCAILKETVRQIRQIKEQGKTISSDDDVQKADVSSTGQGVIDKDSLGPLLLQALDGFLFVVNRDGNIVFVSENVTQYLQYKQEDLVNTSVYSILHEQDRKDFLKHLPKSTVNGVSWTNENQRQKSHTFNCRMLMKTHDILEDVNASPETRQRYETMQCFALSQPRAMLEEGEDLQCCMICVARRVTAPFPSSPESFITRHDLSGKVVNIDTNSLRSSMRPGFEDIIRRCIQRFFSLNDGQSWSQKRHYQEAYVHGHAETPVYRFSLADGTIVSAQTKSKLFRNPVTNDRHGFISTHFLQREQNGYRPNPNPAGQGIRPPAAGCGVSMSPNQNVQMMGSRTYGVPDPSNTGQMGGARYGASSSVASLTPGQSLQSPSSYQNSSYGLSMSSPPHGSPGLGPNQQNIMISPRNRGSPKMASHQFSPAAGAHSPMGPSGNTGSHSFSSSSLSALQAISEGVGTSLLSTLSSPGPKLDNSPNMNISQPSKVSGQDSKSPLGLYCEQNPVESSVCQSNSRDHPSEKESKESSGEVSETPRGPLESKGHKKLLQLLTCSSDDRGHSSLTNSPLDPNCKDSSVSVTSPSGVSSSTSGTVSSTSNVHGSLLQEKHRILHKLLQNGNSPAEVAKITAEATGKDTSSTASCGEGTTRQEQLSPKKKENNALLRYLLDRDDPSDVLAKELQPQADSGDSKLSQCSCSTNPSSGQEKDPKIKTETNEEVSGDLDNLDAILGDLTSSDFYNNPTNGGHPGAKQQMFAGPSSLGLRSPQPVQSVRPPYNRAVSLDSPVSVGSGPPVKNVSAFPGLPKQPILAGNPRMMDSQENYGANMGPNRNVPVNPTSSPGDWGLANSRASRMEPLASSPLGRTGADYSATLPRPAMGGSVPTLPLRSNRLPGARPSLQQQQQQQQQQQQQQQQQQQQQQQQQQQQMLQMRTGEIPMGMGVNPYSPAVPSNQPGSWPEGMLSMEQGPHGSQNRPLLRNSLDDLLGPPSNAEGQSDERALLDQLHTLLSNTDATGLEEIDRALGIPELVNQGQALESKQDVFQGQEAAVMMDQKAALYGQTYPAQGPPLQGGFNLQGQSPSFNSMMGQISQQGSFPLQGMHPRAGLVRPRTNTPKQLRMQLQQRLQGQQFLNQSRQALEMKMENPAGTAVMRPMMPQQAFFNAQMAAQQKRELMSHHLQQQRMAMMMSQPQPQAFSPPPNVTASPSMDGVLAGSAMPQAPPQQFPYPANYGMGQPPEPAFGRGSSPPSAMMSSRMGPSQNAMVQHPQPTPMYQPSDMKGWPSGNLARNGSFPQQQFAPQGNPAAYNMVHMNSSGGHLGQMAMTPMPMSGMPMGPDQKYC
HCV core dimer: inhibitors of HCV core protein dimerization, primary screen, biochemical, TR-FRET, high-throughput; TR-FRET GST/Flag-core106 dimerization, 1536-well; inhibition, % at 5 µM; 300,000 compounds, 0.33% hits; AID 1899, 2009;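 active = inhibition above the mean of all tested compounds plus 3 SD, set per screening campaign, cut at about 45% in these data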
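Assay system: tagged HCV core106 pair (GST and Flag); medium: KF-containing HEPES buffer, pH 7.45, DTT, CHAPS, BSA; also added: Eu donor and XL665 acceptor anti-tag antibodies; dosing: 5 µM single dose; timing: compound-protein-antibody incubation 4 h at 22.5 °C; signal: TR-FRET 671 and 617 nm emission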
DNA FID counter: compounds displacing fluorescent DNA intercalator, primary screen, artefact control for HCV NS3 helicase inhibitor project, biochemical, FID fluorescence; inhibition, % at 7.9 µM; DNA fluorescent intercalator displacement; 290,000 compounds, 0.17% hits; AID 1845, 2009; in the data active = inhibition above about 37%;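 note: 0% = vehicle and 100% = reference compound; higher means more ethidium bromide displaced from hairpin DNA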
Starred values were filed as active, the others as inactive; . = no result shown; ! = not confirmed by another sample.

SMILES	HCV NS3 hel inh	GPR7 antag	pCIP destab	HCV core dimer	DNA FID counter
CCc1nn2c(=O)c(S(=O)(=O)Nc3ccc(Cl)cc3)c(C)nc2s1	3	-7	-2	-12	-35
Cc1ccc(C(C)C)c(OCC(=O)NC(=S)Nc2ccccc2N2CCOCC2)c1	-9	-46	-5	3	-23
COC(=O)c1cc(NC(=O)c2c(-c3ccccc3)noc2C)ccc1N1CCOCC1	5	-4	1	-4	-38
Cc1ccc2c(c1C)NC(C(=O)O)C1CC=CC21 (configuration not stated)	.	.	-8	71*	.
Cn1cnnc1SCc1ccc(-c2ccc(Br)cc2)o1	24	-1	-21	64*	-8
CCC(=O)NC(=S)Nc1ccc(NC(=O)c2ccc(Br)o2)cc1	11	18*	-12	-5	-9
O=C1N=c2ccccc2=C1c1sc(Nc2cccc(O)c2)nc1O	-11	19	-6	-8	39*
C#CCOCCOCCOCCNc1nc(N2CCN(C(=O)[C@H]([C@@H](C)CC)n3cc([C@@H](N)CC(C)C)nn3)CC2)nc(N2CCN(C(=O)[C@H](CCCCN)n3cc([C@@H](N)CC(C)C)nn3)CC2)n1	-64	4	-6	-9	38*
CCOc1cc(/C=C(\C#N)C(=O)Nc2ccccc2[N+](=O)[O-])ccc1OCc1cccc2ccccc12	7	-3	30*	.	-7
CN1CCN(CCNC(=O)c2ccc3nc(-c4ccc(F)cc4)c(-c4ccc(F)cc4)nc3c2)CC1	-87	-4	-2	-8	47*
CCN(CC)CCn1c2ccccc2c2nc3ccc([N+](=O)[O-])cc3cc21	3	-5	-3	-3	44*
Brc1ccc(-c2nnc(Cc3ccccc3)o2)cc1	-1	2	2	6	-16
S=C1NC2=C(CCCC2=C2SCCCS2)C(c2ccccc2)N1 (configuration not stated)	35	4	-7	48*	3
CC(=O)Nc1ccc(/C=C(\C#N)C(=O)NC2CCCCC2C)cc1 (configuration not stated)	-6	20*	2	1	-11
Oc1ccc(C[C@H]2CNCCN2CC2(c3ccccc3)CC2)cc1	.	.	.	-27	.
NC(=NCCCCCCN=C(N)/N=C(\N)Nc1ccc(Cl)cc1)/N=C(\N)Nc1ccc(Cl)cc1	-58	1	10	-16	59*
O=C(COC(=O)c1ccc(NS(=O)(=O)c2cccs2)cc1)NCc1ccco1	29	-3	-4	72*	-15
FC(F)(F)c1ccccc1CN1CCN(C2CCCCCC2)CC1	-17	20*	-8	-8	10
COc1cc(OC)c(NC(=O)CN(C)S(=O)(=O)c2ccc(-c3ccc(=O)[nH]n3)s2)cc1Cl	-5	-5	-6	53*	-49
O=C(C[n+]1ccccc1)Nc1ccc(Oc2ccccc2)cc1	-48	13	-23	-2	37*
O=C(CSc1ccc(-c2ccco2)nn1)c1ccccc1	29	-4	-3	48*	-13
O=S(=O)(Nc1cccc(-c2cn3cccnc3n2)c1)c1ccc(-c2ccccc2)cc1	-11	-7	-14	50*	-13
COc1ccc(C(=O)Nc2nnc(CCS(=O)(=O)c3ccc(C)cc3)s2)cc1	-4	-6	-1	1	1
Cn1ccnc1Sc1ccc(/C=N/NC(=O)c2ccccc2[N+](=O)[O-])cc1[N+](=O)[O-]	-1	-7	-3	7	0
O=C1CC(N2CCN(S(=O)(=O)c3cccc(C(F)(F)F)c3)CC2)C(=O)N1Cc1ccccc1 (configuration not stated)	-4	25*	-43	1	-26
Cc1cc(=O)n2[nH]c(-c3ccc(C(C)(C)C)cc3)cc2n1	-2	25*!	-5	-2	-17
COCCn1c(-c2ccco2)csc1=Nc1cccnc1	0	-4	-2	5	-9
CCCCS(=O)(=O)/C=C\C=C/S(=O)(=O)CCCC	-6	40*	-38	-5	-9
CC(c1ccccc1)N1C(=O)c2ccc(C(=O)Nc3ccccc3C(=O)O)cc2C1=O (configuration not stated)	-17	-7	-1	14	43*
O=C(Nc1nnc(-c2ccc3c(c2)CCCC3)o1)c1ccccc1	20	-11	-7	19	-23

From PubChem
